Results taken from ChEMBL document CHEMBL1135626, “Imidazole inhibitors of cytokine release: probing substituents in the 2 position” (J Med Chem, 2002).

Key:
Homo sapiens [1] = species on record: Homo sapiens; assay: Ability to inhibit the release of tumor necrosis factor alpha (TNF-alpha) from whole blood; assay type: functional
Outline: (§1)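 Human whole blood preincubated 15 min (37 °C, 5% CO2) with compounds in Cremophor EL/ethanol 70:30 (1% final), then stimulated 4 h with 1µg/mL LPS (E. coli 026:B6). Reaction stopped on ice, samples centrifuged, supernatant IL-1β and TNF-α measured by ELISA. IC50 read from semilog plot of % reduction vs control over 10^-4–10^-8 M; at least duplicate.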

[2] = Inhibition of the release of interleukin-1-beta from peripheral blood mononuclear cells; assay type: functional; conditions: Homo sapiens
Outline: (§2)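 PBMC isolated from healthy donor blood by density gradient centrifugation, ~10⁶ cells/mL, preincubated 15 min (37 °C, 5% CO2) with compounds in DMSO (1% final), then LPS 1µg/mL (E. coli 026:B6) for 4 h. Supernatant IL-1β and TNF-α by ELISA after ice stop and centrifugation. IC50 from semilog plot of % reduction vs control, 10^-4–10^-8 M; at least duplicate.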

Homo sapiens [3] = species on record: Homo sapiens; assay: Ability to inhibit the release of interleukin-1-beta (IL-1 beta) from whole blood; assay type: functional; outline: as §1
[4] = Inhibition of the release of tumor necrosis factor alpha from peripheral blood mononuclear cells; assay type: functional; conditions: Homo sapiens; outline: as §2
[5] = biological target: Mitogen-activated protein kinase 14 (Homo sapiens, UniProt Q16539); assay: Inhibition of Mitogen-activated protein kinase p38 (P38 MAPK)
Sequence of Mitogen-activated protein kinase 14 (Q16539 whole entry): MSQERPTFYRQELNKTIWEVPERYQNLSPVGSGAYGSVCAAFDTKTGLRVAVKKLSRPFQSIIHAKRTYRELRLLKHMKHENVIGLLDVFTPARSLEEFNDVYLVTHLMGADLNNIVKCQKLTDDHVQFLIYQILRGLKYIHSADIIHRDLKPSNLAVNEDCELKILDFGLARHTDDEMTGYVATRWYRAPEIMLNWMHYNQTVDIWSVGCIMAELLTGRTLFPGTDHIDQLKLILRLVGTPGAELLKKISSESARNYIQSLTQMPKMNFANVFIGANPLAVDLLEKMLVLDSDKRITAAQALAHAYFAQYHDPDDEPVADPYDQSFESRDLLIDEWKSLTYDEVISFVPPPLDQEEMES

Row | Structure (SMILES) | IC50 (Homo sapiens [1]) [µM] | IC50 [2] [µM] | IC50 (Homo sapiens [3]) [µM] | IC50 [4] [µM] | IC50 [5] [µM]
1 | C[S+]([O-])c1ccc(CSc2nc(-c3ccc(F)cc3)c(-c3ccncc3)[nH]2)cc1 (configuration not stated) | 20.3 | 0.38 | 2.78 | 1.1 | 4
2 | CSc1nc(-c2ccncc2)c(-c2ccc(F)cc2)[nH]1 | 4.2 | 0.044 | 1.2 | 0.9 | 0.63
3 | CS(=O)(=O)c1ccc(CSc2nc(-c3ccc(Cl)cc3)c(-c3ccncc3)[nH]2)cc1 |  | 0.32 |  | 6.1 | 
4 | CSc1ccc(CSc2nc(-c3ccc(Br)cc3)c(-c3ccncc3)[nH]2)cc1 |  | 2.4 |  | 12.9 | 
5 | C[S+]([O-])c1cc(Cl)cc(CSc2nc(-c3ccc(F)cc3)c(-c3ccncc3)[nH]2)c1O (configuration not stated) |  | 4.4 |  | 28 | 
6 | C[S+]([O-])c1ccc(CSc2nc(-c3ccc(F)cc3)c(-c3cccnc3)[nH]2)cc1 (configuration not stated) |  | 98 |  | > 100 | 
7 | C[S+]([O-])c1ccc(O)c(CSc2nc(-c3ccc(F)cc3)c(-c3ccncc3)[nH]2)c1 (configuration not stated) | 103 | 1 | 13 | 5.8 | 
8 | CSc1ccc(CSc2nc(-c3ccc(Cl)cc3)c(-c3ccncc3)[nH]2)cc1 |  | 2.2 |  | 14 | 
9 | Fc1ccc(-c2[nH]c(SCc3ccccc3)nc2-c2ccncc2)cc1 |  | 0.3 |  | 3.5 | 35
10 | C[S+]([O-])c1cc(CSc2nc(-c3ccncc3)c(-c3ccc(F)cc3)[nH]2)ccc1O (configuration not stated) | 9 | 2.3 | 12.1 | 5 | 3.4
11 | CSc1cc(CSc2nc(-c3ccncc3)c(-c3ccc(F)cc3)[nH]2)ccc1O |  | 0.28 |  | 1.1 | 3.8
12 | CSc1cc(Cl)cc(CSc2nc(-c3ccc(F)cc3)c(-c3ccncc3)[nH]2)c1O |  | 0.64 |  | 13.3 | 
13 | Oc1cccc(CSc2nc(-c3ccc(F)cc3)c(-c3ccncc3)[nH]2)c1 |  | 0.31 |  | 5.4 | 
14 | Oc1ccc(CSc2nc(-c3ccncc3)c(-c3ccc(F)cc3)[nH]2)cc1 |  | 0.37 |  | 6.8 | 5.7
15 | N#CCSc1nc(-c2ccncc2)c(-c2ccc(F)cc2)[nH]1 |  | < 0.1 |  | 2.3 | 
16 | CS(=O)(=O)c1ccc(CSc2nc(-c3ccccc3)c(-c3ccncc3)[nH]2)cc1 |  | 1.7 |  | 8 | 
17 | C[S+]([O-])c1cccc(CSc2nc(-c3ccncc3)c(-c3ccc(F)cc3)[nH]2)c1 (configuration not stated) | 33.5 | 1 | 4.1 | 23.5 | 2.1
18 | C[S+]([O-])c1ccc(CSc2nc(-c3ccccc3)c(-c3ccncc3)[nH]2)cc1 (configuration not stated) |  | 0.84 |  | 4.3 | 12
19 | CS(=O)(=O)c1ccc(CSc2nc(-c3ccc(F)cc3)c(-c3ccncc3)[nH]2)cc1 | 28.8 | 0.33 | 2.9 | 2.5 | 

Row | Structure (SMILES) | IC50 (Homo sapiens [1]) [µM] | IC50 [2] [µM] | IC50 (Homo sapiens [3]) [µM] | IC50 [4] [µM] | IC50 [5] [µM]
20 | Fc1ccc(-c2[nH]c(SCCc3ccccc3)nc2-c2ccncc2)cc1 |  | 0.64 |  | 23.5 | 
21 | Fc1ccc(-c2[nH]c(SCC3CCCCC3)nc2-c2ccncc2)cc1 |  | 0.24 |  | 33.8 | 
22 | Fc1ccc(-c2[nH]c(SCc3cccc4ccccc34)nc2-c2ccncc2)cc1 |  | 0.82 |  | 8.8 | 
23 | CSc1ccccc1CSc1nc(-c2ccc(F)cc2)c(-c2ccncc2)[nH]1 |  | 6.7 |  | 18.3 | 
24 | CSc1ccc(O)c(CSc2nc(-c3ccc(F)cc3)c(-c3ccncc3)[nH]2)c1 |  | 0.74 |  | 5.1 | 
25 | Fc1ccc(-c2[nH]c(SCCCc3ccccc3)nc2-c2ccncc2)cc1 |  | 0.47 |  | 16 | 
26 | CSc1ccc(CSc2nc(-c3ccc(F)cc3)c(-c3ccncc3)[nH]2)cc1 |  | 0.67 |  | 4.9 | 
27 | Fc1ccc(-c2[nH]c(/C=C/c3ccccc3)nc2-c2ccncc2)cc1 |  | 0.13 |  | 6.5 | 
28 | C[S+]([O-])c1ccc(CCSc2nc(-c3ccncc3)c(-c3ccc(F)cc3)[nH]2)cc1 (configuration not stated) |  | 0.5 |  | 7.3 | 1.5
29 | CSc1ccc(CSc2nc(-c3ccccc3)c(-c3ccncc3)[nH]2)cc1 |  | 72.5 |  | 17.1 | 
30 | C[S+]([O-])c1ccc(CSc2nc(-c3ccc(Br)cc3)c(-c3ccncc3)[nH]2)cc1 (configuration not stated) |  | 0.82 |  | 7.8 | 3.8
31 | CSc1cccc(CSc2nc(-c3ccncc3)c(-c3ccc(F)cc3)[nH]2)c1 |  | 0.55 |  | 12 | 2.3
32 | C[S+]([O-])c1ccc(CSc2nc(-c3ccc(Cl)cc3)c(-c3ccncc3)[nH]2)cc1 (configuration not stated) |  | 0.32 |  | 3.1 | 1.4
33 | CS(=O)(=O)c1ccc(CSc2nc(-c3ccc(Br)cc3)c(-c3ccncc3)[nH]2)cc1 |  | 0.64 |  | 7.3 | 
34 | C[S+]([O-])c1ccccc1CSc1nc(-c2ccc(F)cc2)c(-c2ccncc2)[nH]1 (configuration not stated) | 47.5 | 0.9 | 4 | 15 | 
35 | C[S+]([O-])c1ccc(CCCSc2nc(-c3ccc(F)cc3)c(-c3ccncc3)[nH]2)cc1 (configuration not stated) |  | 0.18 |  | 3.6 | 0.75
36 | Oc1ccccc1CSc1nc(-c2ccc(F)cc2)c(-c2ccncc2)[nH]1 |  | 0.44 |  | 24.8 | 
37 | Fc1ccc(-c2[nH]c(CCc3ccccc3)nc2-c2ccncc2)cc1 |  | 0.14 |  | 5.4 | 0.69
